Results gathered from unrelated publications.
pknB: Serine/threonine-protein kinase PknB (pknB, Mycobacterium tuberculosis, UniProt P9WI81)
1-deoxy-D-xylulose 5-phosphate reductoisomerase: 1-deoxy-D-xylulose 5-phosphate reductoisomerase (Mycobacterium tuberculosis, UniProt P9WNS1)
DPP4: Dipeptidyl peptidase 4 (DPP4, Homo sapiens, UniProt P27487)
ENAH: Protein enabled homolog (ENAH, UniProt Q8N8S7)

SMILES | target | assay | conditions | quantity | value
CC(C)(C)OC(=O)N1CCN(c2ccc(Nc3nccc(-c4ccccc4)n3)cc2C(F)(F)F)CC1 | pknB | enzyme activity, inhibitor | – | IC50 | > 20 µM
CC(=O)N(O)CCC(c1ccc(-c2ccsc2)cc1)P(=O)(O)O (centres unmarked) | 1-deoxy-D-xylulose 5-phosphate reductoisomerase | enzyme activity, inhibitor, absorbance | pH 7.5 | IC50 | 5.7 µM
CN1[C@H]2CC[C@@H]1[C@@H](c1cc(-c3ccccc3)no1)[C@H](OC(c1ccc(F)cc1)c1ccc(F)cc1)C2 | Transporter (Slc6a2, Rattus norvegicus, UniProt Q63380) | ligand displacement, radioligand | cell membranes | Ki | 0.413 µM
CC(C)[C@H](N)C(=O)N1CCC[C@H]1C(=O)N[C@H](C(=O)N1CCC[C@H]1C(=O)NCC(=O)O)C(C)C | DPP4 | enzyme activity, inhibitor, absorbance | pH 8 | IC50 | 84.9 µM
CC(=O)N[C@@H](CO)C(=O)N[C@@H](Cc1ccccc1)C(=O)N[C@@H](CCC(=O)O)C(=O)N[C@@H](Cc1ccccc1Cl)C(=O)N1CCC[C@H]1C(=O)N1CCC[C@H]1C(=O)N1CCC[C@H]1C(=O)N1CCC[C@H]1C(=O)N[C@H](C(=O)N[C@@H](CCC(=O)O)C(=O)N[C@@H](CC(=O)O)C(=O)N[C@@H](CC(=O)O)C(=O)N[C@@H](CC(C)C)C(N)=O)[C@@H](C)O | ENAH | binding, fluorescence | – | Kd | 1.43 µM
CC(C)[C@H](N)C(=O)N1CCC[C@H]1C(=O)N[C@H](C(=O)N1CCC[C@H]1C(=O)N[C@@H](Cc1ccc(O)cc1)C(=O)O)C(C)C | DPP4 | enzyme activity, inhibitor, absorbance | pH 8 | IC50 | 80.7 µM
CC(=O)N[C@@H](CO)C(=O)N[C@@H](Cc1ccccc1)C(=O)N[C@@H](CCC(=O)O)C(=O)N[C@@H](Cc1ccccc1Cl)C(=O)N1CCC[C@H]1C(=O)N1CCC[C@H]1C(=O)N1CCC[C@H]1C(=O)N1CCC[C@H]1C(=O)O | ENAH | binding, fluorescence | – | Kd | 4.6 µM
CC(=O)N(O)CCC(c1ccc(-c2c(C)noc2C)cc1)P(=O)(O)O (centres unmarked) | 1-deoxy-D-xylulose 5-phosphate reductoisomerase | enzyme activity, inhibitor, absorbance | pH 7.5 | IC50 | 21.5 µM
COc1cccc(-c2ccnc(Nc3ccc(N4CCN(C(=O)OC(C)(C)C)CC4)c(C(F)(F)F)c3)n2)c1 | pknB | enzyme activity, inhibitor | – | IC50 | > 20 µM
CC(=O)N(O)CCC(c1ccc(-c2cccc(C)c2)cc1)P(=O)(O)O (centres unmarked) | 1-deoxy-D-xylulose 5-phosphate reductoisomerase | enzyme activity, inhibitor, absorbance | pH 7.5 | IC50 | 2.4 µM
CC(C)[C@H](N)C(=O)N1CCC[C@H]1C(=O)N[C@H](C(=O)N1CCC[C@H]1C(=O)N[C@H](C(=O)O)[C@@H](C)O)C(C)C | DPP4 | enzyme activity, inhibitor, absorbance | pH 8 | IC50 | 131 µM
